How the values were obtained:
[1] = Safety, TEAEs, SAD; format: in vivo, human
Outline: (§1)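 Safety population: all participants exposed to study drug, followed from first dose to the end‑of‑study visit. Assessments covered physical and neurological exams, AEs, SAEs and AESIs (seizure, ALT ≥2×ULN, QTc ≥500 ms, pregnancy, overdose). Lab, vital‑sign and 12‑lead/Holter ECG abnormalities were also recorded. Coding used MedDRA 23.1 (part 1) or 24.0 (part 2), with severity graded 1–4 per FDA guidance. Counts were summarised per dose group, with placebo pooled.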

[2] = Plasma PK, PK‐CSF; format: in vivo, human; settings: for CL/F, geometric mean (%CV): after breakfast; for Vd/F: both, human, plasma, oral
Outline: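 Open‑label part: single oral 10 or 40 mg dose given about 30 min after breakfast. Plasma was collected predose and at 10 postdose times, one of them coinciding with lumbar‑puncture CSF sampling. Drug was quantified by validated HPLC‑MS (LLOQ 1 ng/mL). CL/F and Vz/F were derived from plasma concentration‑time data and summarised per dose group.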

[3] = tested on: CYP3A4; test: Plasma 4β‐hydroxycholesterol day 14/day 1 ratio; format: in vivo, human; settings: repeated doses up to 20 mg b.i.d.
Outline: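 MAD healthy adults received oral capsules (10 or 20 mg q.d., 15 or 20 mg b.i.d.; fasted) or placebo for 14 days. Plasma 4β‑hydroxycholesterol was measured predose on day 1 and day 14, and day 14/day 1 ratios were calculated. Geometric mean of the log‑transformed ratio with 90% CI was obtained by analysis of covariance, per dose group and overall.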

[4] = target: T1, RIPK1 (Homo sapiens, UniProt Q13546); test: pS166‐RIPK1 inhibition in PBMC lysates, SAD; format: in vivo; settings: SAD all dose groups, from 1 h to at least 5 h postdose
T1 sequence (Q13546 1-671): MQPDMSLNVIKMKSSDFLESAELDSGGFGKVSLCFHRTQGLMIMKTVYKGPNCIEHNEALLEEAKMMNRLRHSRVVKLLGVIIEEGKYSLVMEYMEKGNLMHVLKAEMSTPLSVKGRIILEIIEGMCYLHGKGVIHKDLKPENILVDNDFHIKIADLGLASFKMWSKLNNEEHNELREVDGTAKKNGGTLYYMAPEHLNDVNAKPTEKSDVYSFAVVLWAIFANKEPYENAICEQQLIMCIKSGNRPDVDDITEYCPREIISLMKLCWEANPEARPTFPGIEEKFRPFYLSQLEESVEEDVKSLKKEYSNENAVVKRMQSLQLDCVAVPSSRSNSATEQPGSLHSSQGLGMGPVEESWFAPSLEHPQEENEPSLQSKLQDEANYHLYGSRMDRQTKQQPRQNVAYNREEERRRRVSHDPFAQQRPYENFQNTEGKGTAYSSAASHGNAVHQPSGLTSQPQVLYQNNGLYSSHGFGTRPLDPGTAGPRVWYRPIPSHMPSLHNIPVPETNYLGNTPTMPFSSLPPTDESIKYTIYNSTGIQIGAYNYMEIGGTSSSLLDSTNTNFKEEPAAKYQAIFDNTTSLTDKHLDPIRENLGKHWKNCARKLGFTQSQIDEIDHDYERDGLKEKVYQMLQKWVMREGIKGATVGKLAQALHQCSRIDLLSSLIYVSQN
Outline: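 After a single fasted oral dose or placebo, blood was collected predose, at 1, 3, 5 and 8 h on day 1, and at 24 h. PBMCs were isolated and autophosphorylated RIPK1 (pS166) quantified in lysates. Percent change from baseline was summarised descriptively as median (Q1–Q3) by dose group and timepoint.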

[5] = Overall safety and tolerability, all study parts; format: in vivo, human
Outline: as §1

CC(C)(C(=O)N1CCOc2c(C#N)cncc2C1)C(F)F [SAR443820]
Any TEAE, n (%) ([1]; SAD 10 mg (n = 6)): 2 (33.3) n (%) | Any grade ≥3 TEAE, n (%) ([1]; SAD 10 mg (n = 6)): 0 n (%) | Any treatment‐emergent AESI, n (%) ([1]; SAD 10 mg (n = 6)): 0 n (%) | Any treatment‐emergent SAE, n (%) ([1]; SAD 10 mg (n = 6)): 0 n (%) | Any TEAE, n (%) ([1]; SAD 20 mg (n = 6)): 1 (16.7) n (%) | Any grade ≥3 TEAE, n (%) ([1]; SAD 20 mg (n = 6)): 0 n (%) | Any treatment‐emergent AESI, n (%) ([1]; SAD 20 mg (n = 6)): 0 n (%) | Any treatment‐emergent SAE, n (%) ([1]; SAD 20 mg (n = 6)): 0 n (%) | Any TEAE, n (%) ([1]; SAD 30 mg (n = 6)): 3 (50.0) n (%) | Any grade ≥3 TEAE, n (%) ([1]; SAD 30 mg (n = 6)): 0 n (%) | Any treatment‐emergent AESI, n (%) ([1]; SAD 30 mg (n = 6)): 0 n (%) | Any treatment‐emergent SAE, n (%) ([1]; SAD 30 mg (n = 6)): 0 n (%) | Any TEAE, n (%) ([1]; SAD 40 mg (n = 6)): 3 (50.0) n (%) | Any grade ≥3 TEAE, n (%) ([1]; SAD 40 mg (n = 6)): 0 n (%) | Any treatment‐emergent AESI, n (%) ([1]; SAD 40 mg (n = 6)): 0 n (%) | Any treatment‐emergent SAE, n (%) ([1]; SAD 40 mg (n = 6)): 0 n (%) | CL/F, geometric mean (%CV) ([2]; PK‐CSF 10 mg single dose): 7.27 (29.7) L/h | CL/F, geometric mean (%CV) ([2]; PK‐CSF 40 mg single dose): 8.43 (34.2) L/h | Vd/F ([2]; 10 mg): 83.6 L | Vd/F ([2]; 40 mg): 97.7 L | Food effect on absorption ([2]; capsule in fed conditions vs fasted): no evidence that the extent of absorption was impacted by food | Potential for CYP3A4 induction [3]: no potential for CYP3A4 induction | Median pS166‐RIPK1 inhibition in PBMC lysates [4]: greater than 80% | Most common AEs ([5]; all study parts): dizziness (SAD) and headache (PK‐CSF and MAD) | Overall tolerability ([5]; healthy participants, single doses up to 40 mg, repeated doses up to 20 mg b.i.d. for 14 days): generally safe and well‐tolerated

— article PMC10772668 (Clinical and Translational Science, 2023)
